Source: ChEMBL document CHEMBL2406947, “Syntheses and evaluation of novel isoliquiritigenin derivatives as potential dual inhibitors for amyloid-beta aggregation and 5-lipoxygenase” (Eur J Med Chem, 2013)
Activity calls are given as the source filed them. The calls are words filed in the database; no cut-off is given here.

What was measured:
[1] = Inhibition of potato 5-LOX using linoleic acid as substrate assessed as hydroperoxides production after 5 mins by enzyme immuno assay; set-up: species or system Solanum tuberosum
[2] = target: T1, Amyloid-beta precursor protein (Homo sapiens, UniProt P05067); test: Inhibition of amyloid beta (1-42) self-mediated aggregation (unknown origin) after 5 days by thioflavin T fluorescence method
T1 sequence (P05067 whole entry): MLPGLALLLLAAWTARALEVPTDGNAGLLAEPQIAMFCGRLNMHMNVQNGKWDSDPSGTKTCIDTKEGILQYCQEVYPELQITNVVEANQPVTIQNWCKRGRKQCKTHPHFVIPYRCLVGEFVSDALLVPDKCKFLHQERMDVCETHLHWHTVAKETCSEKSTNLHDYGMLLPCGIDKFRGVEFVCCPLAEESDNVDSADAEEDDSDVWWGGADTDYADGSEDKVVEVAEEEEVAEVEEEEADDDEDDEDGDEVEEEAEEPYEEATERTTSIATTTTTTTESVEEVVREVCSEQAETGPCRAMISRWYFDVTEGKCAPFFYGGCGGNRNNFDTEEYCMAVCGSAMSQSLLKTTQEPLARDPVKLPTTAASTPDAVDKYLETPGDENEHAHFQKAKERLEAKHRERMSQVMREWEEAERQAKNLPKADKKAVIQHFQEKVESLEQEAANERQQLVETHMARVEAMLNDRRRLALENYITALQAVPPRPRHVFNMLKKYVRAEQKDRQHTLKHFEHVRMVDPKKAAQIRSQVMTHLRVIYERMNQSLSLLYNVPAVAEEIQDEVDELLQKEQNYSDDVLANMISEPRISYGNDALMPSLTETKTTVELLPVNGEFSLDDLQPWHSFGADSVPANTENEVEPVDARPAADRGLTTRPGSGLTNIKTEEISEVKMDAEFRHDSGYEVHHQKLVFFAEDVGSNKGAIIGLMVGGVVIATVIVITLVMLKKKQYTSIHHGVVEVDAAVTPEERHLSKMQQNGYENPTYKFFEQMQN

[3] = Cytotoxicity against human SH-SY5Y cells after 48 hrs by MTT assay; type: cell-based
Outline: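 SH-SY5Y cells grown in DMEM with 10% FBS, 1 mM glutamine, penicillin/streptomycin, 5% CO2, 37 °C; seeded 10,000 cells/well, treated after 24 h with 0-100 µM for 48 h; MTT (5 mg/mL stock) added for 4 h, formazan dissolved in DMSO, absorbance at 570 nm.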

[4] = target: T1, Amyloid-beta precursor protein; test: Inhibition of amyloid beta (1 to 42) fibrilation (unknown origin) assessed as reduction in beta-sheet structure formation at 10 uM after 2 days by CD spectroscopy assay
Outline: (§1)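 20 µM Aβ(1-42) incubated with or without 10 µM compound in 50 mM sodium phosphate pH 7.4 at 37 °C for 2 days; CD spectra recorded at 25 °C, 190-260 nm, 1 mm quartz cell, 0.5 nm bandwidth, 10 nm/min; background and compound spectra subtracted.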

[5] = target: T1, Amyloid-beta precursor protein; test: Inhibition of amyloid beta (1 to 42) fibrilation (unknown origin) assessed as reduction in […] structure formation at 10 uM after 2 days by CD spectroscopy assay; outline: as §1
[6] = target: T1, Amyloid-beta precursor protein; test: Inhibition of amyloid beta (1 to 42) fibrilation (unknown origin) at 20 uM after 4 days by transmission electron microscopic analysis
Outline: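 Aβ(1-42) at 40 µM final in 50 mM phosphate pH 7.4 incubated at 37 °C for 4 days with or without 20 µM compound; samples applied to carbon-coated grids, water-washed, negatively stained 1 min with 2% uranyl acetate, examined by transmission electron microscopy.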

Row | SMILES | IC50 [1] | IC50 [2] | IC50 [3] | inhibition [4] | inhibition [5] | inhibition [6]
1 | CC(Cc1ccc(O)c(O)c1)C(C)Cc1ccc(O)c(O)c1 (stereo unspecified) [NORDIHYDROGUAIARETIC ACID] | 12.4 µM | – | – | – | – | –
2 | CCCNC(=O)c1ccc(/C=C/C(=O)c2ccc(OC)cc2O)cc1 | 12.9 µM | 19.9 µM | > 100 µM | – | – | –
3 | COc1ccc(C(=O)/C=C/c2ccc(C(=O)N(C)c3ccccc3)cc2)c(O)c1 | 20.4 µM | 20.1 µM | > 100 µM | – | – | –
4 | COc1ccc(C(=O)/C=C/c2ccc(OCCCOc3ccccc3)c(OC)c2)c(O)c1 | 13 µM | 10.9 µM | > 100 µM | – | – | –
5 | COc1ccc(C(=O)/C=C/c2ccc(OCc3ccccc3)cc2)c(O)c1 | 10.2 µM | 7.8 µM | > 100 µM | – | – | –
6 | COc1ccc(/C=C/C(=O)c2ccc(OC)cc2O)cc1 | 15.9 µM | 8.4 µM | > 100 µM | – | – | –
7 | CCCCCCCCCCCCNC(=O)c1ccc(/C=C/C(=O)c2ccc(OC)cc2O)cc1 | 15.7 µM | 15.9 µM | > 100 µM | – | – | –
8 | COc1ccc(C(=O)/C=C/c2cc(OC)c(OC)c(OC)c2)c(O)c1 | 10.3 µM | 9.7 µM | > 100 µM | – | – | –
9 | COC(=O)c1ccc(/C=C/C(=O)c2ccc(OC)cc2O)cc1 | 35.8 µM | 23.8 µM | > 100 µM | – | – | –
10 | COc1ccc(C(=O)/C=C/c2ccc(C(=O)Nc3ccccc3OC)cc2)c(O)c1 | 24.9 µM | 7.3 µM | > 100 µM | – | – | –
11 | COc1ccc(C(=O)/C=C/c2ccc(C(=O)N3CCOCC3)cc2)c(O)c1 | 6.1 µM | 3.2 µM | > 100 µM | Active | inactive | Active
12 | COc1ccc(C(=O)/C=C/c2ccc(C(=O)N3CCCCC3)cc2)c(O)c1 | 6.8 µM | 5.9 µM | > 100 µM | – | – | –
13 | O=C(/C=C/c1ccc(O)cc1)c1ccc(O)cc1O [ISOLIQUIRITIGENIN] | 18.6 µM | 19.7 µM | – | – | – | –
14 | COc1ccc(C(=O)/C=C/c2ccc(C(=O)NCc3ccccc3)cc2)c(O)c1 | 18 µM | 18.9 µM | > 100 µM | – | – | –
15 | COc1ccc(C(=O)/C=C/c2ccc(C(=O)N3CCCC3)cc2)c(O)c1 | 10.5 µM | 14.6 µM | > 100 µM | – | – | –
16 | CCOCCCOc1ccc(/C=C/C(=O)c2ccc(OC)cc2O)cc1OC | 12.4 µM | 5.8 µM | > 100 µM | – | – | –
17 | CCOCCOc1ccc(/C=C/C(=O)c2ccc(OC)cc2O)cc1 | 9.7 µM | 19.1 µM | > 100 µM | – | – | –
18 | COc1ccc(C(=O)/C=C/c2ccc(C(=O)N3CCN(C)CC3)cc2)c(O)c1 | 7.9 µM | 2.2 µM | > 100 µM | – | – | –
19 | CCOCCOc1cccc(/C=C/C(=O)c2ccc(OC)cc2O)c1 | 16.8 µM | 10.5 µM | > 100 µM | – | – | –
20 | COc1ccc(C(=O)/C=C/c2cc(Br)c(OCc3ccccc3)c(OC)c2)c(O)c1 | 11.6 µM | 12.5 µM | > 100 µM | – | – | –
21 | COc1ccc(C(=O)/C=C/c2ccc(C(=O)NC(C)C)cc2)c(O)c1 | 22.1 µM | 17.8 µM | > 100 µM | – | – | –
22 | COc1ccc(C(=O)/C=C/c2ccc(C(=O)Nc3ccc(C)cc3C)cc2)c(O)c1 | 16.3 µM | 8.3 µM | > 100 µM | – | – | –
23 | COc1ccc(C(=O)/C=C/c2ccc(C(=O)O)cc2)c(O)c1 | 30.3 µM | 18.5 µM | > 100 µM | – | – | –
24 | COc1ccc(C(=O)/C=C/c2ccc(C(=O)Nc3ccccc3O)cc2)c(O)c1 | 16.5 µM | 10.1 µM | > 100 µM | – | – | –
25 | COc1ccc(C(=O)/C=C/c2ccc(C(=O)Nc3cc([N+](=O)[O-])ccc3O)cc2)c(O)c1 | 11.4 µM | 13.3 µM | > 100 µM | – | – | –
26 | COc1ccc(C(=O)/C=C/c2ccc(C(=O)NCCc3ccccc3)cc2)c(O)c1 | 14.2 µM | 19.1 µM | > 100 µM | – | – | –
27 | COc1ccc(C(=O)/C=C/c2cc(OC)c(OC)cc2OC)c(O)c1 | 14.1 µM | 10.2 µM | > 100 µM | – | – | –
